Legend:
Type in all cases: functional
Felis catus [1] = experiment: Orexigenic activity in cat assessed as food consumption at 0.0312 mg/kg, po (reference value: 126 +/- 26 to 155 +/- 33 g)
Felis catus [2] = experiment: Orexigenic activity in cat assessed as food consumption at 0.25 mg/kg, po (reference value: 118 +/- 52 to 143 +/- 37 g)
Felis catus [3] = experiment: Orexigenic activity in cat assessed as food consumption at 0. 0312 mg/kg, po (reference value: 107 +/- 29 to 146 +/- 24 g)
Felis catus [4] = experiment: Orexigenic activity in cat assessed as food consumption at 0. 25 mg/kg, po (reference value: 119 +/- 39 to 155 +/- 34 g)
Felis catus [5] = experiment: Orexigenic activity in cat assessed as food consumption at 0. 0312 mg/kg, po (reference value: 126 +/- 34 to 150 +/- 52 g)
Felis catus [6] = experiment: Orexigenic activity in cat assessed as food consumption at 0. 25 mg/kg, po (reference value: 114 +/- 25 to 147 +/- 42 g)
Rattus norvegicus = experiment: Antiserotonin activity against po dosed Sprague-Dawley rat assessed as inhibition of serotonin-induced edema of right hind paw compound administered 1 hr prior to serotonin challenge
Outline: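 Male rats, 140-210 g, dosed orally 1 h before 5 µg serotonin (base) into the right hind paw; saline (0.05 mL) into the left paw. Feet removed and weighed 30 min later; percent inhibition of serotonin weight gain versus saline paw. Doses 0.156-80 mg/kg, 4-16 rats per dose. ED50 from log-dose regression.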

Cavia porcellus = experiment: Antihistaminic activity against ip dosed Duncan-Harley guinea pig assessed as inhibition of histamine aerosol-induced bronchoconstriction compound administered 30 mins prior to histamine challenge
Outline: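 Guinea pigs of either sex, 200-300 g. Compound given ip as a suspension in 1% methylcellulose. 30 min later, 3-min exposure to histamine aerosol (0.5% base) in individual chambers, then 10 min observation. Dose range 0.031-6.25 mg/kg, 3-4 levels, 5-10 animals per level. ED50 is the dose protecting 50% from bronchoconstriction death, from log-dose regression.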

Mus musculus = experiment: Anticholinergic activity in po dosed CF-1 mouse assessed as dose required to increase pupil diameter to 1.5 micrometer after 1 hr
Outline: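 Female CF-1 mice dosed orally, five dose levels, ten mice per dose. Pupil diameter measured with an ocular micrometer 1 h after dosing. ED1.5 is the dose raising pupil diameter to 1.5 micrometer units, derived by regression of response on log dose (Finney).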

Felis catus [7] = experiment: Orexigenic activity in cat assessed as food consumption at 0. 25 mg/kg, po (reference value: 179 +/- 31 g)

SMILES	Activity (Felis catus [1]) [g]	Activity (Felis catus [2]) [g]	Activity (Felis catus [3]) [g]	Activity (Felis catus [4]) [g]	Activity (Felis catus [5]) [g]	Activity (Felis catus [6]) [g]	ED50 (Rattus norvegicus) [mg/kg]	ED50 (Cavia porcellus) [mg/kg]	ED (Mus musculus) [mg/kg]	Activity (Felis catus [7]) [g]
COc1ccc2c(c1)C(=C1CCN(C)CC1)c1ccccc1C=C2	110	143	115	140	131	134				
CN1CCC(=C2c3ccccc3C=Cc3ccccc32)CC1 [CYPROHEPTADINE]							0.24	0.077	6	220
